By Ki is commonly meant the dissociation constant of the complex between target and ligand, obtained from inhibition or displacement. A high value points to lower affinity. Usually Cmax stands for the highest concentration seen after dosing. The Tmax is the time from dosing to the highest level. The AUC is concentration integrated over time. Higher therefore signals high exposure.

One data set has as its target D(1B) dopamine receptor (Homo sapiens, UniProt P21918). Description: Binding affinity at dopamine D5 receptor.
Data set [1] has as its target T1, D(1A) dopamine receptor (Homo sapiens, UniProt P21728). Description: Activity at dopamine D1 receptor by cAMP assay. The format is functional. The conditions noted are these: for Activity: filed as antagonist. In general terms: cAMP levels reflect the balance of adenylyl cyclase and phosphodiesterase activity.
The target of data set [2] is T2, D(2) dopamine receptor (Homo sapiens, UniProt P14416). Description: Displacement of [3H]methylspiperone from human dopamine D2 receptor expressed in CHO cells. The format is cell-based. (In general: In a radioligand displacement assay an active substance lowers the binding of a labelled ligand.)
T2 sequence (P14416 whole entry): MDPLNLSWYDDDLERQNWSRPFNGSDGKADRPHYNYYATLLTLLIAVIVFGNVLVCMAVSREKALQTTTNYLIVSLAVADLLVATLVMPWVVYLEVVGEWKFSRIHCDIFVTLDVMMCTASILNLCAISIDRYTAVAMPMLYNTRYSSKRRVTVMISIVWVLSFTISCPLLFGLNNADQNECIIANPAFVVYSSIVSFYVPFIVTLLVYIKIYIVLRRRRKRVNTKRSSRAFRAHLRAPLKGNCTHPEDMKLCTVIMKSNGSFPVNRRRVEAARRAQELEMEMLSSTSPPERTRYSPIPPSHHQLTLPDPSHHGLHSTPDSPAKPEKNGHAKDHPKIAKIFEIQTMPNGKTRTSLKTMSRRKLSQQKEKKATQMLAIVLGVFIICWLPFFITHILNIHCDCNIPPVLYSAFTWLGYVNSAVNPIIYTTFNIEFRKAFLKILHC
The nature of data set [3]: Cmax in Sprague-Dawley rat plasma at 10 mg/kg, po. Format: ADME, organism-based. Also noted: dose 10 mg/kg, route oral. The method, boiled down:
(§1)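 Single oral dose of 10 mg/kg to two male Sprague-Dawley rats. Blood drawn at several time points. Plasma levels of individual animals, generally within ±25% of the mean, were used to calculate PK parameters.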

A short description of data set [4]: Tmax in Sprague-Dawley rat plasma at 10 mg/kg, po. The format is ADME, organism-based. Also noted: dose 10 mg/kg, route oral. In short, it runs like this:
as §1

A short description of data set [5]: AUC in Sprague-Dawley rat plasma at 10 mg/kg, po. Also noted: dose 10 mg/kg, route oral. The format is ADME, organism-based. In short, it runs like this:
as §1

The target in data set [6] is T1, D(1A) dopamine receptor. Description: Displacement of [3H]SCH 23390 from human dopamine D1 receptor expressed in CHO cells. The format is cell-based.
Data set [7] has as its target 5-hydroxytryptamine receptor 2A (Homo sapiens, UniProt P28223). In words: Binding affinity at 5HT2A receptor.
For data set [8], the target named is T3, Alpha-2A adrenergic receptor (Homo sapiens, UniProt P08913).
T3 sequence (P08913 whole entry): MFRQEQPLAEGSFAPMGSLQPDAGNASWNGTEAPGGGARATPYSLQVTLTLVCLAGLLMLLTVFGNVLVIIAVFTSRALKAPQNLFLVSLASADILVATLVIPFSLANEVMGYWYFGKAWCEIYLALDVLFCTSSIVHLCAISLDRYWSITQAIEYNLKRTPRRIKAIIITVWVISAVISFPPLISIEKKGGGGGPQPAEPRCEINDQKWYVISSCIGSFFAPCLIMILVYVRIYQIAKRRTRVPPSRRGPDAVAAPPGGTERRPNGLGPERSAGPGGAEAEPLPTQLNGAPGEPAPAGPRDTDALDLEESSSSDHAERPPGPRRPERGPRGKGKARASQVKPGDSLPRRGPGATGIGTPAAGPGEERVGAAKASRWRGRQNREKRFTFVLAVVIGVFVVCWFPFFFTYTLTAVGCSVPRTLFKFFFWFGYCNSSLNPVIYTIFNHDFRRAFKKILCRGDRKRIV
In words: Binding affinity at adrenergic alpha2A receptor.

The next data set deals with T4, D(4) dopamine receptor (Homo sapiens, UniProt P21917).
T4 sequence (P21917 whole entry): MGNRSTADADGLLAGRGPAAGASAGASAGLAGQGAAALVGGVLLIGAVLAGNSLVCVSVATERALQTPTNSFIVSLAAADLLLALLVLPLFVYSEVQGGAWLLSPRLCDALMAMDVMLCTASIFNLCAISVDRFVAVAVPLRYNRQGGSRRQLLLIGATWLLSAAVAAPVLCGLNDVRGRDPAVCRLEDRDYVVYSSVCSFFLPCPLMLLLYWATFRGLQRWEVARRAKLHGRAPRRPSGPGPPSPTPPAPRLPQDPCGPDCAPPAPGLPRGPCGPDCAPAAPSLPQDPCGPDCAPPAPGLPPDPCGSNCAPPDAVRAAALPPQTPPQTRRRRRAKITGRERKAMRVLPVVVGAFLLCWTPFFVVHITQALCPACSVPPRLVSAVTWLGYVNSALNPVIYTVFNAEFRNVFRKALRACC
In words: Binding affinity at dopamine D4 receptor.

Data set [9] has as its target T2, D(2) dopamine receptor. In words: Binding affinity at dopamine D2 receptor. In short, it runs like this:
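Membranes from cells stably expressing D2 receptor (4-7 pmol/mg protein; Ltk- cells in one passage, CHO in another), made by hypotonic lysis and 48,000g spin and stored at -80 °C. Incubated with 0.5 nM [3H]methylspiperone for 1 h at room temperature. Nonspecific binding set by 10 µM (-)-sulpiride. Rapid filtration, then scintillation counting. One-site competition fit; Ki is the mean of separate determinations.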

T1 sequence (P21728 whole entry): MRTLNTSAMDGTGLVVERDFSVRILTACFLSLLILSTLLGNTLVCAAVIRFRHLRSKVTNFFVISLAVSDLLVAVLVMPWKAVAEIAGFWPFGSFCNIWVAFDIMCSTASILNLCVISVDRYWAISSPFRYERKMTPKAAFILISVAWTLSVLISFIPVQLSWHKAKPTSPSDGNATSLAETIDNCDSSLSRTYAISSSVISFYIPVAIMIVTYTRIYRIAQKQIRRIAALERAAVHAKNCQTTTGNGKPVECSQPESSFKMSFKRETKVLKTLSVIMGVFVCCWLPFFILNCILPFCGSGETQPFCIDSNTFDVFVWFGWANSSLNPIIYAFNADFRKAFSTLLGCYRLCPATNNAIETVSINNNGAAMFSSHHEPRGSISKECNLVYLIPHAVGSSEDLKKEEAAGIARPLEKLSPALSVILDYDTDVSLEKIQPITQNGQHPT
Chain of D(1B) dopamine receptor (P21918 whole entry): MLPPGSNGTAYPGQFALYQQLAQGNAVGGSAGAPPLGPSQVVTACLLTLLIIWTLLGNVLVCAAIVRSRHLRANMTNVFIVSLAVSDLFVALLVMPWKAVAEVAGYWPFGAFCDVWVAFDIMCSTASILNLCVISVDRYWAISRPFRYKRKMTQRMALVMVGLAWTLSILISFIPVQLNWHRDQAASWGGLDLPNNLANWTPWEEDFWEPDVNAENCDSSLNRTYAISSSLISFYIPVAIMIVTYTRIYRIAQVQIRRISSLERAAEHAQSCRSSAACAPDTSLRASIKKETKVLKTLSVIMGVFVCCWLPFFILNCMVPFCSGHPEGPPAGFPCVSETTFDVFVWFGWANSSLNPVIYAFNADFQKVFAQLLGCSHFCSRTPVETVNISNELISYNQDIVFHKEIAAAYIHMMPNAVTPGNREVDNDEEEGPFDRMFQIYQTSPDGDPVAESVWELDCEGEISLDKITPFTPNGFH
Chain of 5-hydroxytryptamine receptor 2A (P28223 whole entry): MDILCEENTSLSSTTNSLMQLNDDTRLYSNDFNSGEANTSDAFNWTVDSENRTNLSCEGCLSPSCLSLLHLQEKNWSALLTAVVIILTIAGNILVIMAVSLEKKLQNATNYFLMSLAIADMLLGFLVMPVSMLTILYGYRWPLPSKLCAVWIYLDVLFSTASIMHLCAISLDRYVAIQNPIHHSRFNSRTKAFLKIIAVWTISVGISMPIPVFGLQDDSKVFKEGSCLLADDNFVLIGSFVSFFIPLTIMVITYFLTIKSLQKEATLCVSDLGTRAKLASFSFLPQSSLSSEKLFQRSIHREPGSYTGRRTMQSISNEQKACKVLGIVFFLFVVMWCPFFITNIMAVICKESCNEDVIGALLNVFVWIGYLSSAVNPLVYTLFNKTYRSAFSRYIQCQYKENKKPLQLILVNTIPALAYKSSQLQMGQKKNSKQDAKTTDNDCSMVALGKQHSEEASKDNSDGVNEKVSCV

In the case of `COc1cccc(OC)c1C(=O)NN1c2ccc(Cl)cc2N=C(N2CCN(C)CC2)c2ccccc21`, the inhibition constant Ki on D(1B) dopamine receptor came to 38 nM; at D(2) dopamine receptor [2], 340 nM; at D(1A) dopamine receptor [6], 1.6 nM; in data set [7], 13.8 nM; in data set [8], 169 nM; on D(4) dopamine receptor, 1810 nM. Moreover, the Ki on D(2) dopamine receptor [9] was 340 nM. Further, at D(1A) dopamine receptor [1], the Kb stood at 0.7 nM. The Activity entry at D(1A) dopamine receptor [1] is “Antagonist”. In data set [3], this molecule showed a Cmax of 802 ng/mL. Also, the time to peak (Tmax) in [4] came out at 0.5 h. In addition, in [5], the AUC was 2670 ng·h/mL.
`CN1CCN(C2=Nc3cc(Cl)ccc3N(NC(=O)c3ccccc3Cl)c3ccccc32)CC1`: the Ki stood at 73 nM on D(1B) dopamine receptor; 181 nM on D(2) dopamine receptor [2]; 4 nM at D(1A) dopamine receptor [6]; 1 nM in data set [7]; 455 nM in [8]; 870 nM on D(4) dopamine receptor. On D(2) dopamine receptor [9], this molecule registered a Ki of 181 nM. The molecule also returned a Kb at D(1A) dopamine receptor [1] of 2.8 nM. The Activity result at D(1A) dopamine receptor [1] is “Antagonist”. The molecule further yielded a Cmax in [3] of 821 ng/mL. For the same molecule, the Tmax in data set [4] is 1 h. Further, the exposure (AUC) in [5] was 2660 ng·h/mL.
On to `CN1CCN(C2=Nc3cc(Cl)ccc3N(NC(=O)c3c(N)cccc3Cl)c3ccccc32)CC1`, for which the inhibitory constant (Ki) stood at 53 nM at D(1B) dopamine receptor; 496 nM on D(2) dopamine receptor [2]; 2.6 nM at D(1A) dopamine receptor [6]; 0.9 nM in data set [7]; 327 nM in data set [8]; 808 nM at D(4) dopamine receptor. Further, on D(2) dopamine receptor [9], the Ki turned out to be 496 nM. Moreover, the Kb on D(1A) dopamine receptor [1] amounted to 1.7 nM. Besides, the Activity result on D(1A) dopamine receptor [1] was “Antagonist”.
With `CN1CCN(C2=Nc3cc(Cl)ccc3N(NC(=O)c3c(F)cccc3C(F)(F)F)c3ccccc32)CC1`, the Ki at D(1B) dopamine receptor was 7 nM; at D(2) dopamine receptor [2], 383 nM; at D(1A) dopamine receptor [6] it was 2.5 nM; in data set [7] it was 1.2 nM; in data set [8] it was 2000 nM; on D(4) dopamine receptor, 2000 nM. This molecule also registered a Ki on D(2) dopamine receptor [9] of 383 nM. This molecule gave a Kb at D(1A) dopamine receptor [1] of 2.3 nM. Moreover, the Activity entry at D(1A) dopamine receptor [1] is “Antagonist”.
Consider `Cc1cccc(N)c1C(=O)NN1c2ccc(Cl)cc2N=C(N2CCN(C)CC2)c2ccccc21`, for which the Ki was 58 nM at D(1B) dopamine receptor; 1020 nM on D(2) dopamine receptor [2]; 3.2 nM at D(1A) dopamine receptor [6]; 2.9 nM in [7]; 456 nM in data set [8]; 4850 nM on D(4) dopamine receptor. Moreover, on D(2) dopamine receptor [9], the Ki is 1020 nM. This molecule also displayed a Kb at D(1A) dopamine receptor [1] of 6.7 nM. Further, the Activity result on D(1A) dopamine receptor [1] is “Antagonist”.
`CN1CCN(C2=Nc3cc(Cl)ccc3N(NC(=O)c3cccc4ccccc34)c3ccccc32)CC1`: the inhibition constant Ki at D(1B) dopamine receptor came out at 105 nM; at D(2) dopamine receptor [2], 458 nM; on D(1A) dopamine receptor [6] it was 3.8 nM; in data set [7] it was 1 nM; in data set [8] it was 882 nM; on D(4) dopamine receptor, 977 nM. The Ki on D(2) dopamine receptor [9] came out at 458 nM. This molecule yielded a Kb at D(1A) dopamine receptor [1] of 2 nM. The Activity result at D(1A) dopamine receptor [1] is “Antagonist”. Moreover, in data set [3], the peak level (Cmax) was 3570 ng/mL. Moreover, the time of peak concentration (Tmax) in [4] worked out at 1 h. Besides, the AUC in [5] amounted to 12900 ng·h/mL.

Values taken from ChEMBL document CHEMBL1146871, “Hydrazides of clozapine: a new class of D1 dopamine receptor subtype selective antagonists” (Bioorg Med Chem Lett, 2006).
